Laboratory results as given in article PMC4304654 (Bioorganic & medicinal chemistry, 2012).
In brackets after ≈: the same amount, converted by molar mass.

Tests used:
[1] = Aqueous solubility in the sodium acetate buffer of the fibrillization assay; type: physicochemical
[2] = target: K18 tau fragment (amino acids 244–369) bearing the P301L mutation (K18PL) (Homo sapiens, UniProt P10636, P618L); test: Heparin-induced K18PL tau fibrillization, thioflavin-T; type: biochemical
Method in brief: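 Heparin-induced fibrillization of the P301L K18 tau fragment (residues 244–369) in sodium acetate buffer, with test compound at a range of concentrations, each in triplicate. Read-out is thioflavin-T fluorescence of cross-beta fibrils. IC50 comes from a sigmoidal fit of the concentration-response, from one curve fit or the mean of 2 or more separate analyses. Maximal % inhibition is also reported.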

[3] = Brain and plasma levels 1 h after i.p. administration of 5 mg/kg; type: in vivo, B6C3F1 mice; conditions: mice
Method in brief: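 Mice got a single i.p. 5 mg/kg dose of test compound and were sacrificed 1 h later. Perfused brain hemispheres were sonicated in 10 mM ammonium acetate, pH 5.7 (50% w/v). Plasma came from EDTA-treated blood spun 10 min at 4500g, 4 °C. Samples were acetonitrile-precipitated and spun at 15000g. Supernatants went to LC-MS/MS (MRM, C18, 35 °C) and were quantified against matrix-matched linear standard curves.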

Chain of K18 tau fragment (amino acids 244–369) bearing the P301L mutation (K18PL) (P10636 561-686 P618L): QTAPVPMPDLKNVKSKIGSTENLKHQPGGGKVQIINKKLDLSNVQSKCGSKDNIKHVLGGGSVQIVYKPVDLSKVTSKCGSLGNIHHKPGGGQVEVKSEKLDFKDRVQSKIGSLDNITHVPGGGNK

solubility [1] [µM]	SMILES	further results
> 200	CC(C)NC(=O)c1nn(-c2ccc(O)cc2)c(=O)c2c(N)scc12 [Compound 49, 5-Amino-3-(4-hydroxyphenyl)-N-isopropyl-4-oxo-3,4-dihydrothieno[3,4-d]pyridazine-1-carboxamide]	–
> 200	Cc1nn(-c2ccccn2)c(=O)c2c(N)scc12 [Compound 60, 7-Amino-4-methyl-2-(pyridin-2-yl)thieno[3,4-d]pyridazin-1(2H)-one]	–
–	CC(C)NC(=O)c1nn(-c2ccc(Cl)cc2)c(=O)c2c1CSC2=O [Compound 72, 3-(4-Chlorophenyl)-N-isopropyl-4,5-dioxo-3,4,5,7-tetrahydrothieno[3,4-d]pyridazine-1-carboxamide]	Inhibition in the K18PL fibrillization assay [2]: near full inhibition; Brain penetration ([3]; 1 h after 5 mg/kg i.p.): not brain-penetrant
80 (≈ 29.1 µg/mL)	CCOC(=O)c1nn(-c2ccc(Cl)cc2)c(=O)c2c(NC)scc12 [Compound 66, Ethyl 3-(4-chlorophenyl)-5-(methylamino)-4-oxo-3,4-dihydrothieno[3,4-d]pyridazine-1-carboxylate]	–
80 (≈ 28.9 µg/mL)	Nc1scc2c(C(=O)NC3CC3)nn(-c3ccccc3Cl)c(=O)c12 [Compound 45, 5-Amino-3-(2-chlorophenyl)-N-cyclopropyl-4-oxo-3,4-dihydrothieno[3,4-d]pyridazine-1-carboxamide]	–
80 (≈ 31.6 µg/mL)	Nc1scc2c(C(=O)NC3CC3)nn(-c3ccc(C(F)(F)F)cc3)c(=O)c12 [Compound 47, 5-Amino-N-cyclopropyl-4-oxo-3-(4-(trifluoromethyl)-phenyl)-3,4-dihydrothieno[3,4-d]pyridazine-1-carboxamide]	–
> 200	CC(C)n1nc(-c2ccccc2)c2csc(N)c2c1=O [Compound 65, 7-Amino-2-isopropyl-4-phenylthieno[3,4-d]pyridazin-1(2H)-one]	–
> 200	Nc1scc2c(C(=O)O)nn(-c3ccc(C(F)(F)F)cc3)c(=O)c12 [Compound 38, 5-Amino-4-oxo-3-(4-(trifluoromethyl)phenyl)-3,4-dihydrothieno[3,4-d]pyridazine-1-carboxylic acid]	–
> 200	O=C(O)c1nn(-c2ccc(F)cc2)c(=O)c2c1CSC2=O [Compound 70, 3-(4-Fluorophenyl)-4,5-dioxo-3,4,5,7-tetrahydrothieno[3,4-d]pyridazine-1-carboxylic acid]	Inhibition in the K18PL fibrillization assay [2]: near full inhibition
32 (≈ 12.3 µg/mL)	CCOC(=O)c1nn(-c2ccc(C(F)(F)F)cc2)c(=O)c2c(N)scc12 [Compound 30, Ethyl 5-amino-4-oxo-3-(4-(trifluoromethyl)phenyl)-3,4-dihydrothieno[3,4-d]pyridazine-1-carboxylate]	–
> 200	Nc1scc2c(-c3ccccc3)nn(CC(F)(F)F)c(=O)c12 [Compound 64, 7-Amino-4-phenyl-2-(2,2,2-trifluoroethyl)thieno[3,4-d]pyridazin-1(2H)-one]	–
> 200	Cc1nn(-c2cccnc2)c(=O)c2c(N)scc12 [Compound 61, 7-Amino-4-methyl-2-(pyridin-3-yl)thieno[3,4-d]pyridazin-1(2H)-one]	–
32 (≈ 12.3 µg/mL)	CCOC(=O)c1nn(-c2ccc(Cl)cc2)c(=O)c2c(N)sc(Cl)c12 [Compound 67, Ethyl 5-amino-7-chloro-3-(4-chlorophenyl)-4-oxo-3,4-dihydrothieno[3,4-d]pyridazine-1-carboxylate]	Inhibition in the K18PL fibrillization assay [2]: near full inhibition
12.8 (≈ 4.24 µg/mL)	CCOC(=O)c1nn(-c2ccc(O)cc2)c(=O)c2c(N)scc12 [Compound 32, Ethyl 5-amino-3-(4-hydroxyphenyl)-4-oxo-3,4-dihydrothieno[3,4-d]pyridazine-1-carboxylate]	–
12.8 (≈ 4.48 µg/mL)	CCOC(=O)c1nn(-c2ccccc2Cl)c(=O)c2c(N)scc12 [Compound 27, Ethyl 5-amino-3-(2-chlorophenyl)-4-oxo-3,4-dihydrothieno-[3,4-d]pyridazine-1-carboxylate]	–
> 200	Cc1nn(C2CCCCC2)c(=O)c2c(N)scc12 [Compound 59, 7-Amino-2-cyclohexyl-4-methylthieno[3,4-d]pyridazin-1(2H)-one]	–
12.8 (≈ 5.11 µg/mL)	CCOC(=O)c1nn(-c2ccc(OC(F)(F)F)cc2)c(=O)c2c(N)scc12 [Compound 31, Ethyl 5-amino-4-oxo-3-(4-(trifluoromethoxy)phenyl)-3,4-dihydrothieno[3,4-d]pyridazine-1-carboxylate]	–
> 200	Nc1scc2c(C(=O)O)nn(-c3ccc(O)cc3)c(=O)c12 [Compound 40, 5-Amino-3-(4-hydroxyphenyl)-4-oxo-3,4-dihydrothieno[3,4-d]pyridazine-1-carboxylic acid]	–

solubility [1] [µM]	SMILES	further results
> 200	Cc1nn(CC(F)(F)F)c(=O)c2c(N)scc12 [Compound 58, 7-Amino-4-methyl-2-(2,2,2-trifluoroethyl)thieno[3,4-d]pyridazin-1(2H)-one]	–
80 (≈ 17.9 µg/mL)	Cc1nn(C(C)C)c(=O)c2c(N)scc12 [Compound 57, 7-Amino-2-isopropyl-4-methylthieno[3,4-d]pyridazin-1(2H)-one]	–
80 (≈ 23.3 µg/mL)	Cc1nn(-c2ccc(Cl)cc2)c(=O)c2c(N)scc12 [Compound 63, 7-Amino-2-(4-chlorophenyl)-4-methylthieno[3,4-d]pyridazin-1(2H)-one]	–
> 200	Nc1scc2c(C(=O)O)nn(-c3ccc(F)cc3)c(=O)c12 [Compound 34, 5-Amino-3-(4-fluorophenyl)-4-oxo-3,4-dihydrothieno[3,4-d]pyridazine-1-carboxylic acid]	–
32 (≈ 11.6 µg/mL)	CC(C)NC(=O)c1nn(-c2cccc(Cl)c2)c(=O)c2c(N)scc12 [Compound 46, 5-Amino-3-(3-chlorophenyl)-N-isopropyl-4-oxo-3,4-dihydrothieno[3,4-d]pyridazine-1-carboxamide]	–
> 200	Nc1scc2c(C(=O)O)nn(-c3ccc(OC(F)(F)F)cc3)c(=O)c12 [Compound 39, 5-Amino-4-oxo-3-(4-(trifluoromethoxy)phenyl)-3,4-dihydrothieno[3,4-d]pyridazine-1-carboxylic acid]	–
12.8 (≈ 5.49 µg/mL)	CCOC(=O)c1nn(-c2ccc(Cl)cc2)c(=O)c2c(N)sc(Br)c12 [Compound 68, Ethyl 5-amino-7-bromo-3-(4-chlorophenyl)-4-oxo-3,4-dihydrothieno[3,4-d]pyridazine-1-carboxylate]	Inhibition in the K18PL fibrillization assay [2]: near full inhibition
> 200	CCOC(=O)c1nn(-c2ccc(Cl)cc2)c(=O)c2c1C(O)NC2=O (stereo not shown) [Compound 69, Ethyl 2-(4-chlorophenyl)-5-hydroxy-1,7-dioxo-2,5,6,7-tetrahydro-1H-pyrrolo[3,4-d]pyridazine-4-carboxylate]	–
32 (≈ 10.3 µg/mL)	Nc1scc2c(C(=O)O)nn(-c3cccc(Cl)c3)c(=O)c12 [Compound 36, 5-Amino-3-(3-chlorophenyl)-4-oxo-3,4-dihydrothieno[3,4-d]pyridazine-1-carboxylic acid]	–
> 200	Nc1scc2c(C(=O)O)nn(-c3ccccc3Cl)c(=O)c12 [Compound 35, 5-Amino-3-(2-chlorophenyl)-4-oxo-3,4-dihydrothieno[3,4-d]pyridazine-1-carboxylic acid]	–
> 200	Cc1n[nH]c(=O)c2c(N)scc12 [Compound 55, 7-Amino-4-methylthieno[3,4-d]pyridazin-1(2H)-one]	Inhibition in the K18PL fibrillization assay [2]: near full inhibition; Plasma levels 1 h after dosing ([3]; 5 mg/kg i.p.): low plasma levels; Brain level ([3]; 1 h after 5 mg/kg i.p.): BLD ^d; Plasma level ([3]; 1 h after 5 mg/kg i.p.): BLD ^d
80 (≈ 29.5 µg/mL)	CC(C)c1ccc(-n2nc(C(=O)NC3CC3)c3csc(N)c3c2=O)cc1 [Compound 50, 5-Amino-N-cyclopropyl-3-(4-isopropylphenyl)-4-oxo-3,4-dihydrothieno[3,4-d]pyridazine-1-carboxamide]	–
32 (≈ 11.2 µg/mL)	CCOC(=O)c1nn(-c2cccc(Cl)c2)c(=O)c2c(N)scc12 [Compound 28, Ethyl 5-amino-3-(3-chlorophenyl)-4-oxo-3,4-dihydrothieno-[3,4-d]pyridazine-1-carboxylate]	–
> 200	Cc1nn(C)c(=O)c2c(N)scc12 [Compound 56, 7-Amino-2,4-dimethylthieno[3,4-d]pyridazin-1(2H)-one]	Inhibition in the K18PL fibrillization assay [2]: near full inhibition; Brain level ([3]; 1 h after 5 mg/kg i.p.): BLD ^d
> 200	CCOC(=O)c1c(C(=O)c2ccccc2)csc1N [Compound 54, Ethyl 2-amino-4-benzoylthiophene-3-carboxylate]	–
80 (≈ 33 µg/mL)	CC(C)NC(=O)c1nn(-c2ccc(OC(F)(F)F)cc2)c(=O)c2c(N)scc12 [Compound 48, 5-Amino-N-isopropyl-4-oxo-3-(4-(trifluoromethoxy)-phenyl)-3,4-dihydrothieno[3,4-d]pyridazine-1-carboxamide]	–
> 200	CCOC(=O)c1nn(-c2ccc(F)cc2)c(=O)c2c(N)scc12 [Compound 26, Ethyl 5-amino-3-(4-fluorophenyl)-4-oxo-3,4-dihydrothieno[3,4-d]pyridazine-1-carboxylate]	–
32 (≈ 11.4 µg/mL)	CCOC(=O)c1nn(-c2ccc(C(C)C)cc2)c(=O)c2c(N)scc12 [Compound 33, Ethyl 5-amino-3-(4-isopropylphenyl)-4-oxo-3,4-dihydrothieno[3,4-d]pyridazine-1-carboxylate]	–
